Experiments:
RPMI-8226 cells = experiment: Disruption of protein geranylgeranylation in myeloma cells; assay type: cell-based; details: 48 hours
Method in brief: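 RPMI-8226 myeloma cells exposed 48 h to varying test compound concentrations, with lovastatin 10 μM as comparator. Rap1a: RIPA whole-cell lysate, antibody recognising only unmodified protein, β-tubulin loading control. Rab6: Triton X-114 detergent (membrane) fraction, calnexin loading control, densitometry normalised to calnexin and to untreated cells. Equal BCA-quantified protein resolved by SDS-PAGE, transferred to PVDF, detected with HRP secondary and ECL.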

Recombinant GGDPS = biological target: T1, Recombinant GGDPS (Homo sapiens, UniProt O95749); experiment: GGDPS enzyme assay; assay type: biochemical
T1 sequence (O95749 1-300): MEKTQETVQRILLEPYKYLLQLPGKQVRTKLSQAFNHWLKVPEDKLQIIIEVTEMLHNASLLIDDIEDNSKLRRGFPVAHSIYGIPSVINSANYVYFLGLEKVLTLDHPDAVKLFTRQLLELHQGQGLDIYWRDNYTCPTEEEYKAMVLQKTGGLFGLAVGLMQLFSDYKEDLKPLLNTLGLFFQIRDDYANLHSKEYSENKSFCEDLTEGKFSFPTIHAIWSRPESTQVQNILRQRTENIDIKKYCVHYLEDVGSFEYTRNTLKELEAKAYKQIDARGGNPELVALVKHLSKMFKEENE

Compound	lowest concentration at which disruption of protein geranylgeranylation was seen (RPMI-8226 cells) [µM]	potency relative to geranyl 1 (GGDPS inhibitory activity) (Recombinant GGDPS; compared with previously reported compound 1)	fold less potent than homogeranyl 4 (GGDPS inhibitory activity) (Recombinant GGDPS; compared with previously reported compound 4) [fold]
CC(C)=CCC/C(C)=C\CCCn1cc(CC(P(=O)([O-])[O-])P(=O)([O-])[O-])nn1.[Na+].[Na+].[Na+].[Na+] [17c, Sodium (4Z)–(2–(1–(5,9–dimethyldeca–4,8–dienyl)–1H–1,2,3–triazol–4–yl)ethane–1,1–diyl)bis(phosphonate)]	0.5	–	–
CC(C)=CCC/C(C)=C/CCCn1cc(CC(P(=O)([O-])[O-])P(=O)([O-])[O-])nn1.[Na+].[Na+].[Na+].[Na+] [17b, Sodium (4E)–(2–(1–(5,9–dimethyldeca–4,8–dienyl)–1H–1,2,3–triazol–4–yl)ethane–1,1–diyl)bis(phosphonate)]	–	six-fold more potent	15

Reference: paper PMC5450914 (Bioorganic & medicinal chemistry, 2017)
